High-throughput results as filed in PubChem BioAssay.
Shown are actives, neighbours in structure and some others; about 2.6% of the full set was active somewhere.
SENP7 inh: SENP7 protease inhibitors, primary screen, biochemical, luminescence, uHTS. Sentrin-specific protease 7 (Homo sapiens), Q9BQF6. recombinant SENP7, Z-RLRGG-aminoluciferin luminescence, 40 min. inhibition, % at 5 µM. 330,000 tested, 1.5% active. AID 434973, 2010;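 active means inhibition above about 50% at the single test dose, limit read from the data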
SENP8 block-1: human SENP8 protease inhibitors, primary screen, biochemical, fluorescence, Nedd8 protein substrate, uHTS | Sentrin-specific protease 8 (Homo sapiens), Q96LD8 | recombinant SENP8 | inhibition, % at 20 µM | 360,000 tested, 0.64% active | AID 602440, 2012; in the data active means inhibition mostly above about 40%, no sharp cut-off; inactive means mostly below about 27%
SENP8 block-2: SENP8 protease inhibitors, primary screen, biochemical, luminescence. Sentrin-specific protease 8 (Homo sapiens), Q96LD8. purified SENP8, Z-RLRGG-aminoluciferin cleavage. inhibition, % at 10 µM. 330,000 tested, 1.2% active; in the data active means inhibition above about 50%
UCH37 DUB inh: inhibitors of human UCH37 deubiquitinase, primary screen, biochemical, Ub-AMC cleavage, fluorescence | Ubiquitin carboxyl-terminal hydrolase isozyme L5 (Homo sapiens), Q9Y5K5 | purified proteasome/UCH37 | inhibition, % (concentration not given with the values) | 330,000 tested, 0.33% active | AID 588478, 2011;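 active means mean inhibition over replicate wells above about 20%, limit read from the data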
Target sequence (Q9Y5K5 whole entry, looked up): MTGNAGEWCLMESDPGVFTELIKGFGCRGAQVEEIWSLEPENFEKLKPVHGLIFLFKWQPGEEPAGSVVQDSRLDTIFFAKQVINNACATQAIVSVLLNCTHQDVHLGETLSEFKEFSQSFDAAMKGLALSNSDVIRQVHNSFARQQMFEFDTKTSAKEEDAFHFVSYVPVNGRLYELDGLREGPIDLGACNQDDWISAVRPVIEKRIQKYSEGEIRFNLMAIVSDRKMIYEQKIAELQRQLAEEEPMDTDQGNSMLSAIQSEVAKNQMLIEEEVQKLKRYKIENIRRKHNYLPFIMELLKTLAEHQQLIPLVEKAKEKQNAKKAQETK
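Assay system: Proteasome-bound UCH37. Buffer or medium: pH 7.4 Tris-HCl (50 mM) with ovalbumin, ATP-MgCl2, DTT. Incubation: 30 min preincubation with enzyme, 25 min cleavage at room temperature. Measured by: fluorescence, ex 355 nm, em 460 nm. Read-out basis: percent inhibition. Control set: wells without proteasome as full block, compound-free enzyme plus substrate as uninhibited.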
SENP1 inh: human SENP1 catalytic domain inhibitors, primary screen, biochemical, FRET, uHTS. recombinant SENP1 catalytic domain, CyPet-SUMO1-YPet FRET cleavage. Sentrin-specific protease 1 (Homo sapiens), Q9P0U3. inhibition, % at 10 µM. AID 624204, 2012. 360,000 tested, 0.21% active;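 active means inhibition at least 30% at 10 µM, raw YFP signal under a set limit, fluorescence ratio 0.5 to 1.5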
Target sequence (Q9P0U3 419-644 limits assumed): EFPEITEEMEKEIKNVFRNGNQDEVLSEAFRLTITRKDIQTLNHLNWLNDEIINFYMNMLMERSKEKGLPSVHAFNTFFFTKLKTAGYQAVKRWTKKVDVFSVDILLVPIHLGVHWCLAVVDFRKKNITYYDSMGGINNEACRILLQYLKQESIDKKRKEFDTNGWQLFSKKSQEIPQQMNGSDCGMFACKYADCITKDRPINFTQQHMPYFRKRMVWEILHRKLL
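System: Recombinant human SENP1 catalytic domain, His6-tagged | Incubation: Enzyme reaction for 50 min at room temperature, dark | Medium: Tris pH 8 with BME, BSA, NP40 and catalase | Also added: 25 nM SUMO1 FRET substrate | Compound: 10 µM single point, 0.5% DMSO | Measured by: FRET fluorescence in CFP and YFP emission channels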
SENP6 block: SENP6 protease inhibitors, primary screen, biochemical, luminescence, uHTS; Sentrin-specific protease 6 (Homo sapiens), Q9GZR1; Recombinant SENP6 catalytic domain, aminoluciferin luminescence; inhibition, % at 10 µM; 330,000 tested, 1.8% active;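 active means inhibition above about 50% at the single tested dose, limit read from the data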
SENP8 conf: SENP8 protease inhibitors, retest, confirmation, biochemical, luminescence, single concentration. 6,200 tested, 40% active. Recombinant SENP8, Z-RLRGG-aminoluciferin luminescence, 60 min. shares compounds with SENP7 inh. inhibition, % at 12.5 µM. AID 488912, 2010;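 active means mean inhibition across replicates above about 50%, limit read from the data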
SENP6 conf: SENP6 protease inhibitors, confirmation, biochemical, luminescence, single concentration; 6,200 tested, 58% active; recombinant SENP6, Z-RLRGG-aminoluciferin luminescence; inhibition, % at 12.5 µM; AID 488915, 2010; shares compounds with SENP7 inh
SENP7 conf: SENP7 protease inhibitors, retest, confirmation, biochemical, luminescence, single concentration; 6,200 tested, 69% active; inhibition, % at 12.5 µM; recombinant SENP7, Z-RLRGG-aminoluciferin luminescence, 40 min; shares compounds with SENP7 inh; AID 488917, 2010
Casp3 SENP sel: caspase-3 protease inhibitors, confirmation, selectivity assay for SENP inhibitor project, biochemical, single concentration; shares compounds with SENP7 inh; purified caspase-3, Z-DEVD-aminoluciferin luminescence, 60 min; inhibition, % at 12.5 µM; 6,200 tested, 60% active; AID 488918, 2010;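 active means mean inhibition above about 50%, limit read from the data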
SENP luc ctr: luminescence interference (SENP counter-screen); inhibition, % at 12.5 µM; Pre-incubated SENP8/Z-RLRGG-aminoluciferin, luciferase luminescence interference; 6,200 tested, 39% active; shares compounds with SENP7 inh;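 active means mean inhibition above about 50% when retested at one dose, limit read from the data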
Numbers stand for hits.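 How the source made its calls, unless noted: active means mean inhibition above about 50% in the one-dose retest (limit read from the data); inactive means the rest.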

Results for Cn1cccc1/C=C1\CCc2ccccc2C1=O ?
SENP7 inh: inactive; SENP8 block-1: inactive; SENP8 block-2: 95.4; UCH37 DUB inh: inactive; SENP1 inh: inactive; SENP6 block: 100.2; SENP8 conf: 97.5; SENP6 conf: 98.3; SENP7 conf: 101.6; Casp3 SENP sel: 96.8; SENP luc ctr: 96.0

Results for Fc1cccc(Cl)c1C=NNc1ccccn1 ?
UCH37 DUB inh: inactive

How did COc1ccc(C/C(=N\OC(C)=O)c2ccc(OC)cc2)cc1 do in these assays?
SENP7 inh: 98; SENP8 block-1: inactive; SENP8 block-2: 91; SENP1 inh: inactive; SENP6 block: 96; SENP8 conf: 92; SENP6 conf: 96; SENP7 conf: 102; Casp3 SENP sel: 96; SENP luc ctr: 95

How did COc1ccc(/C=N/NC(=O)c2ccncc2)cc1[N+](=O)[O-] do in these assays?
SENP7 inh: inactive; SENP8 block-1: inactive; SENP8 block-2: inactive; SENP1 inh: inactive; SENP6 block: inactive

How did CCOC(=O)COc1cc(N)c(Cl)cc1Cl do in these assays?
SENP7 inh: inactive; SENP8 block-1: inactive; SENP8 block-2: 80; UCH37 DUB inh: inactive; SENP1 inh: inactive; SENP6 block: inactive; SENP8 conf: inactive; SENP6 conf: inactive; SENP7 conf: inactive; Casp3 SENP sel: inactive; SENP luc ctr: inactive

How did O=Cc1c(-c2ccccc2)cc2oc3ccccc3cc1-2 do in these assays?
SENP7 inh: 64.8; SENP8 block-1: inactive; SENP8 block-2: 77.9; UCH37 DUB inh: inactive; SENP1 inh: inactive; SENP6 block: 67.4; SENP8 conf: inactive; SENP6 conf: inactive; SENP7 conf: inactive; Casp3 SENP sel: inactive; SENP luc ctr: inactive

What do the screens show for `COCc1nc2oc3ccc(C)cc3c(=O)c2cc1C(=O)OC`?
SENP7 inh: inactive; SENP8 block-1: inactive; SENP8 block-2: inactive; UCH37 DUB inh: inactive; SENP1 inh: inactive; SENP6 block: inactive

What do the screens show for `Cc1c(C(=O)Nc2nnc(C(F)(F)F)s2)oc2ccccc12`?
SENP7 inh: 62; SENP8 block-1: inactive; SENP8 block-2: inactive; UCH37 DUB inh: inactive; SENP1 inh: inactive; SENP6 block: inactive; SENP8 conf: 53; SENP6 conf: 54; SENP7 conf: 60; Casp3 SENP sel: 59; SENP luc ctr: inactive

How did Cc1cc(C)c(S(=O)(=O)Nc2cc(SCC(=O)O)c(O)c3ccccc23)cc1C do in these assays?
UCH37 DUB inh: inactive

Results for C=CCn1c(CNc2ccc(C)cc2)nnc1SCC(=O)NN=Cc1ccc(O)cc1 ?
UCH37 DUB inh: inactive

Results for C(=N\Nc1nc(-c2cccnc2)nc2ccccc12)/c1ccccc1 ?
SENP7 inh: inactive; SENP8 block-1: inactive; SENP8 block-2: inactive; SENP1 inh: inactive; SENP6 block: inactive

Results for Nc1cccc2c(O)cccc12 ?
SENP7 inh: inactive; SENP8 block-1: inactive; SENP8 block-2: inactive; UCH37 DUB inh: inactive; SENP1 inh: inactive; SENP6 block: 68.0; SENP8 conf: inactive; SENP6 conf: inactive; SENP7 conf: inactive; Casp3 SENP sel: inactive; SENP luc ctr: inactive

How did O=C(NC(=S)Nc1cc([N+](=O)[O-])ccc1O)c1ccc2c(c1)OCO2 do in these assays?
SENP7 inh: 81.4; SENP8 block-1: inactive; SENP8 block-2: 89.1; UCH37 DUB inh: inactive; SENP1 inh: inactive; SENP6 block: 90.4; SENP8 conf: 93.1; SENP6 conf: 93.6; SENP7 conf: 97.0; Casp3 SENP sel: 86.8; SENP luc ctr: 77.3

Results for COc1ccc(N=Nc2c(C)[nH][nH]c2=O)cc1 ?
SENP7 inh: 64; SENP8 block-1: inactive; SENP8 block-2: inactive; UCH37 DUB inh: inactive; SENP1 inh: inactive; SENP6 block: 69; SENP8 conf: 50; SENP6 conf: 52; SENP7 conf: 84; Casp3 SENP sel: 80; SENP luc ctr: 53

How did CC(=O)N(C)c1ccc(NC(=O)Nc2ccccc2C)cc1 do in these assays?
SENP7 inh: 57.5; SENP8 block-1: inactive; SENP8 block-2: inactive; UCH37 DUB inh: inactive; SENP1 inh: inactive; SENP6 block: 63.3; SENP8 conf: inactive; SENP6 conf: inactive; SENP7 conf: 79.2; Casp3 SENP sel: 82.9; SENP luc ctr: 63.0

What do the screens show for `Cc1nc(/N=C\c2ccc(N(C)C)cc2)sc1C`?
SENP7 inh: inactive; SENP8 block-1: inactive; SENP8 block-2: 60.5; SENP1 inh: inactive; SENP6 block: inactive; SENP8 conf: inactive; SENP6 conf: inactive; SENP7 conf: inactive; Casp3 SENP sel: inactive; SENP luc ctr: inactive

Results for COc1ccccc1C(=O)Nc1nsc(-c2ccccc2)n1 ?
SENP7 inh: 53; SENP8 block-1: inactive; SENP8 block-2: inactive; UCH37 DUB inh: inactive; SENP1 inh: inactive; SENP6 block: 61; SENP8 conf: 54; SENP6 conf: 52; SENP7 conf: 75; Casp3 SENP sel: 66; SENP luc ctr: 59

What do the screens show for `O=C(c1ccccc1)c1nnc(-c2ccncc2)o1`?
SENP7 inh: 57; SENP8 block-1: inactive; SENP8 block-2: inactive; UCH37 DUB inh: inactive; SENP1 inh: inactive; SENP6 block: 58; SENP8 conf: 68; SENP6 conf: 64; SENP7 conf: 86; Casp3 SENP sel: 88; SENP luc ctr: 57
